From PubChem
Most compounds without a hit are left out; they make up all but 3.5% or so of the library.
RGS4 pot: RGS4 potentiators or activators, primary screen, cell-based, HEK293 M3R inducible RGS4, calcium flux | carbachol calcium flux Fluo4; stronger effect = lower value | B-score at 10 µM | 0.92% of 310,000 active;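 active = B-score of the integrated calcium signal more than 4 SD below the library mean, with starting fluorescence not abnormally high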;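 note: negative B-score means reduced calcium response which marks RGS4 activation or potentiation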
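Detection: kinetic calcium fluorescence imaging with Fluo4-AM dye, 2 µM / Material: HEK293 cells with stable M3R and inducible RGS4 / Schedule: recording 10 s baseline at 1 Hz, 100 s post-agonist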
MrgX1 allo act: positive allosteric modulators of MrgX1, primary screen, HEK293 cells, Fluo-4 calcium flux. Mas-related G-protein coupled receptor member X1 (Homo sapiens), Q96LB2. FDSS; stronger effect = higher value. B-score at 10 µM. 0.63% of 310,000 active. AID 588675, 2011;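 active = plate-corrected calcium response at least 3 library SD above typical, normal starting fluorescence, not activating the receptor alone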;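 note: compound read alongside a low EC10 to EC30 dose of BAM8-22 agonist; peak minus trough fluorescence over baseline measured at the second addition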
Target sequence (Q96LB2 whole entry, looked up): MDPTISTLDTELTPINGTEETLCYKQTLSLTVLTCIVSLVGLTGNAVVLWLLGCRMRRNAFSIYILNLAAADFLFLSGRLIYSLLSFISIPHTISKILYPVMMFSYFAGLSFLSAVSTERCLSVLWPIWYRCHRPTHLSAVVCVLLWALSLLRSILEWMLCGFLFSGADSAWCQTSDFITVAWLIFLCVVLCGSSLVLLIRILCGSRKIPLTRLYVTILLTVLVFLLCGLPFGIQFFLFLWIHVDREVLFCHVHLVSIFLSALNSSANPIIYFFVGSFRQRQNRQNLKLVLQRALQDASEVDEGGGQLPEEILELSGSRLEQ
RGS4 inh: RGS4 inhibitors, primary screen, cell-based, HEK293 M3R inducible RGS4, calcium flux; Regulator of G-protein signaling 4 (Homo sapiens), P49798; Fluo-4 calcium flux; stronger effect = higher value; triggered by carbachol at its EC20; B-score at 10 µM; 0.45% of 310,000 active;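 active = B-score, a plate-corrected calcium signal, over three deviations above library mean, with baseline fluorescence within five deviations of library mean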;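 note: RGS4 expression induced by doxycycline in cells with stable M3 receptor; B-score is computed from the integrated fluorescence ratio over baseline after carbachol; higher B-score means a larger calcium signal and so more RGS4 inhibition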
Target sequence (P49798 whole entry, looked up): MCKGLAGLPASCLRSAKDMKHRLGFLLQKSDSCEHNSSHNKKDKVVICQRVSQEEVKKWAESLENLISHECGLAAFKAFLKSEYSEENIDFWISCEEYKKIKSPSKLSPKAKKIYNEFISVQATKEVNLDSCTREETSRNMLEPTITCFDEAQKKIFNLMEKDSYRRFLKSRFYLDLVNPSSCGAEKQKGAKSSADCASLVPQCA
MrgX1 antag: antagonists of human MrgX1 receptor, primary screen, HEK293 cells, Fluo-4 calcium flux | BAM8-22 antagonism; stronger effect = lower value | B-score at 10 µM | 1.3% of 310,000 active | AID 588676, 2011;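 active = calcium-response B-score plate-corrected more than 3 library SD below zero, starting fluorescence within 5 deviations, no agonist response on first addition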;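 note: peak minus trough fluorescence over baseline after final BAM8-22 challenge near maximal dose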
MrgX1 agonist: agonists of human MrgX1 receptor, primary screen, HEK293 cells, Fluo-4 calcium flux; Mas-related G-protein coupled receptor member X1 (Homo sapiens), Q96LB2; B-score at 10 µM; 0.44% of 310,000 active; Fluo-4 calcium fluorescence, agonist mode; stronger effect = higher value;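 active = calcium response B-score plate-corrected fluorescence ratio at least 3 library SD, with starting fluorescence B-score inside 5 SD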
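Material: HEK293 cells stably expressing human MrgX1 receptor | Quantity: 15,000 cells per well | Times: Cells plated overnight, dye loaded 0.5 h 37 °C, 0.5 h room temperature | Measured by: Kinetic Fluo-4 NW fluorescence of intracellular calcium | Control set: Positive and negative controls per plate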
MrgX1 ant reconf: MrgX1 receptor antagonists, duplicate retest, confirmation, HEK293 cells, Fluo-4 calcium flux; 19% of 2,300 active; remaining BAM8-22 calcium response % of control (stronger effect = lower value), % at 10 µM; AID 602420, 2012; BAM8-22 calcium flux; stronger effect = lower value; shares compounds with MrgX1 antag;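 active = remaining agonist calcium response no higher than 100% minus 3 SD of agonist-only control wells, with starting fluorescence near control levels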;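 note: agonist BAM8-22 given at a near maximal EC90 to ECmax level; peak minus minimum fluorescence divided by baseline after agonist addition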
HEK293 Ca flux: nonspecific calcium signal in parental HEK293, confirmation, counter-screen for MrgX1 antagonist project, parental HEK293 cells, Fluo-4 calcium flux. 2% of 4,000 active. fluorescence ratio F(max-min)/F0 at 10 µM. shares compounds with MrgX1 antag. Fluo-4 calcium fluorescence, FDSS;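 active = duplicate-averaged calcium fluorescence ratio at least three times the standard deviation of buffer wells, a nonspecific response in parental cells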
HEK293 Ca counter: calcium response in parental HEK293 cells, primary screen, counter-screen for MrgX1 allosteric activator project, cell-based, Fluo-4 calcium flux, duplicate. shares compounds with MrgX1 antag. AID 624114, 2012. fluorescence ratio F(max-min)/F0 at 10 µM. 0.4% of 4,000 active. Fluo-4 fluorescence ratio; stronger effect = higher value;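 active = calcium fluorescence ratio, averaged over duplicates, at least 3 SD of the buffer-well ratio, meaning a nonspecific response in receptor-free cells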;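 note: untransfected parental HEK293 lacking MrgX1 used as counterscreen for MrgX1 allosteric activators; fluorescence change taken during the second addition on a kinetic imager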
HEK293 Ca cntr2: calcium response in parental HEK293 cells, primary screen, counter-screen for MrgX1 agonist project, cell-based, Fluo-4 calcium flux, duplicate, agonist mode. shares compounds with MrgX1 antag. Fluo-4 calcium fluorescence (FDSS); stronger effect = higher value. fluorescence ratio F(max-min)/F0 at 10 µM. 8.7% of 4,000 active;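 active = calcium fluorescence ratio at least three times the spread of buffer wells, meaning a non-specific response in parental cells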
* = called active by the depositor; i = inactive; · = no result shown.

SMILES	RGS4 pot	MrgX1 allo act	RGS4 inh	MrgX1 antag	MrgX1 agonist	MrgX1 ant reconf	HEK293 Ca flux	HEK293 Ca counter	HEK293 Ca cntr2
Cc1c(Cl)cccc1NC(=S)NCCCN(C)C	i	i	i	-5.5*	i	i	i	i	i
CCN(c1cccc(C)c1)S(=O)(=O)c1cc2c3c(c1)CCN3C(=O)CC2	i	i	i	-11*	i	77%*	i	i	i
CCC1(c2ccc(F)cc2)NC(=O)N(CC(=O)c2cc(C)n(C3CC3)c2C)C1=O (stereo not drawn)	i	i	i	-6.3*	i	i	i	i	51*
Cc1cn2c(=O)c(C(=O)N3CCN(c4ccccc4)CC3)cnc2s1	i	i	i	i	i	·	·	·	·
Cc1ccc(S(=O)(=O)N2CCN(CC(O)c3ccccc3)CC2)cc1C (stereo not drawn)	i	i	i	-5*	i	i	i	i	i
COc1cccc(OC)c1OCCCOc1c(OC)cccc1OC	i	i	i	i	i	·	·	·	·
COC(=O)c1cc([N+](=O)[O-])c(-n2ccnc2)c([N+](=O)[O-])c1	i	i	i	i	i	·	·	·	·
CC(=O)c1c(C)[nH]c(C(=O)Nc2nc(-c3ccc(-c4ccccc4)cc3)cs2)c1C	i	i	i	-12*	i	52%*	i	i	i
CCCCN(C)C(=S)Nc1ccc(Oc2ccccc2)cc1	i	i	i	-6.3*	i	i	i	i	i
CC(=O)Nc1n[nH]c(-c2ccc(C)cc2)c1C	i	i	i	-5.4*	i	i	i	i	i
COC(=O)c1[nH]c2ccc(C)cc2c1NS(=O)(=O)c1ccc(F)c(C)c1	i	i	i	-6.8*	i	i	i	i	i
N#Cc1c(N)nc(SCC(=O)NC2CCCCC2)c(C#N)c1-c1ccc(Cl)cc1	i	i	i	i	i	·	·	·	·
COc1cccc(C(=O)NCC(c2ccc3c(c2)OCO3)N2CCN(c3ccc(F)cc3)CC2)c1 (stereo not drawn)	i	i	i	i	i	·	·	·	·
COc1cc(NC(=O)c2ccco2)c(OC)cc1NC(=O)Nc1ccccc1Cl	i	i	i	-5.9*	i	i	i	i	i
Nc1nc(Cl)cc(NCCc2ccc(O)cc2)n1	i	i	i	-5.8*	i	i	i	i	i
COc1ccc(CCNC(=O)CCC(=O)Nc2ccccc2[N+](=O)[O-])cc1OC	i	i	i	i	i	·	·	·	·
CCn1c(SCC(=O)NNC(=O)c2ccc(OC)cc2)nnc1C1CC1	i	i	i	i	i	·	·	·	·
Cc1cccc2c1cnn2C(=O)CCC(=O)NCC(C)c1ccccc1 (stereo not drawn)	i	i	i	i	i	·	·	·	·
Cc1cc(C)n(-c2ccc(C(=O)Oc3ccc4c(c3)OCO4)cc2)n1	i	i	i	-6.7*	i	i	i	i	i
COc1cccc(C(=O)COc2ccc3c(C)cc(=O)oc3c2)c1	i	i	i	-5.1*	i	83%*	i	i	i
N#Cc1c(N2CCSCC2)nsc1-c1ccccc1Cl	i	i	i	i	i	·	·	·	·
CC1=C(n2nnc([N+](=O)[O-])n2)C(c2cccnc2)C(C#N)=C(N)O1 (stereo not drawn)	i	i	i	i	i	·	·	·	·
COc1cc(Cl)ccc1OCc1cc(C(=O)N2C[C@]3(C)C[C@H]2CC(C)(C)C3)no1	i	i	i	i	i	·	·	·	·
CN(C)c1ccc(NC(=O)Cc2ccccc2)c2ccccc12	i	i	i	i	i	·	·	·	·
CCSc1nnc(-c2ccncc2)n1Cc1ccccc1	i	i	i	-6.5*	i	i	i	i	i
SMILES	RGS4 pot	MrgX1 allo act	RGS4 inh	MrgX1 antag	MrgX1 agonist	MrgX1 ant reconf	HEK293 Ca flux	HEK293 Ca counter	HEK293 Ca cntr2
COc1cc(NC(=O)C2CCN(c3cnccn3)CC2)cc(OC)c1OC	i	i	i	i	i	·	·	·	·
COc1ccc(OC)c(-c2csc(NC(=O)CN3C(=O)C4CCCCC4C3=O)n2)c1 (stereo not drawn)	i	i	i	i	i	·	·	·	·
COc1cc(NC(=S)NC(=O)c2ccc(C(C)(C)C)cc2)ccc1NC(=O)c1cccs1	i	i	i	-6.2*	i	81%*	i	i	i
CC(=O)Nc1cccc(NC(=O)Nc2cccc(Cl)c2C)c1	i	i	i	-5.5*	i	i	i	i	i
CC(C)N1C(=O)CSC1c1ccc(Br)cc1 (stereo not drawn)	i	i	i	i	i	·	·	·	·
O=C1CC(N2CCC(O)(c3ccc(Br)cc3)CC2)C(=O)N1c1ccc(Cl)cc1 (stereo not drawn)	i	i	i	-6.5*	i	i	i	i	i
O=[N+]([O-])c1ccc(Oc2ccc(S(=O)(=O)Nc3ccccc3)cc2)cc1	i	i	i	i	i	·	·	·	·
Cc1cc(C)c(S(=O)(=O)Nc2ccc(O)cc2)c(C)c1	i	i	i	i	i	·	·	·	·
CC(c1ccccc1C(O)(c1ccccc1)c1ccccc1)N(C)C (stereo not drawn)	i	i	i	-5.4*	i	i	i	i	i
CCCCC(=O)NNC(=S)NC(=O)c1ccc([N+](=O)[O-])cc1	i	i	i	i	i	·	·	·	·
Cc1cc2nc3n(c2cc1C)CC1CC(C(=O)NCc2cccc(C(F)(F)F)c2)N(C)C31 (stereo not drawn)	i	i	i	-5.5*	i	i	i	i	i
COC(=O)c1ccc(NC(=O)CN2CCN(c3ccccc3)CC2)cc1	i	i	i	-6.7*	i	i	i	i	i
